From ChEMBL document CHEMBL1155371, “Small molecule inhibitors of the neuropilin-1 vascular endothelial growth factor A (VEGF-A) interaction” (J Med Chem, 2010)
The source made the active and inactive calls. The rule behind the calls is not given here. Where a SMILES comes first, the peptide text is derived from it.

Columns and labels:
Neuropilin-1 [1] = target: T1, Neuropilin-1 (Homo sapiens, UniProt O14786); assay: Displacement of [125I]VEGF-A from human NRP1 expressed in pig aortic endothelial cells at 100 uM; assay type: cell-based; conditions: Endothelial cell
T1 sequence (O14786 whole entry): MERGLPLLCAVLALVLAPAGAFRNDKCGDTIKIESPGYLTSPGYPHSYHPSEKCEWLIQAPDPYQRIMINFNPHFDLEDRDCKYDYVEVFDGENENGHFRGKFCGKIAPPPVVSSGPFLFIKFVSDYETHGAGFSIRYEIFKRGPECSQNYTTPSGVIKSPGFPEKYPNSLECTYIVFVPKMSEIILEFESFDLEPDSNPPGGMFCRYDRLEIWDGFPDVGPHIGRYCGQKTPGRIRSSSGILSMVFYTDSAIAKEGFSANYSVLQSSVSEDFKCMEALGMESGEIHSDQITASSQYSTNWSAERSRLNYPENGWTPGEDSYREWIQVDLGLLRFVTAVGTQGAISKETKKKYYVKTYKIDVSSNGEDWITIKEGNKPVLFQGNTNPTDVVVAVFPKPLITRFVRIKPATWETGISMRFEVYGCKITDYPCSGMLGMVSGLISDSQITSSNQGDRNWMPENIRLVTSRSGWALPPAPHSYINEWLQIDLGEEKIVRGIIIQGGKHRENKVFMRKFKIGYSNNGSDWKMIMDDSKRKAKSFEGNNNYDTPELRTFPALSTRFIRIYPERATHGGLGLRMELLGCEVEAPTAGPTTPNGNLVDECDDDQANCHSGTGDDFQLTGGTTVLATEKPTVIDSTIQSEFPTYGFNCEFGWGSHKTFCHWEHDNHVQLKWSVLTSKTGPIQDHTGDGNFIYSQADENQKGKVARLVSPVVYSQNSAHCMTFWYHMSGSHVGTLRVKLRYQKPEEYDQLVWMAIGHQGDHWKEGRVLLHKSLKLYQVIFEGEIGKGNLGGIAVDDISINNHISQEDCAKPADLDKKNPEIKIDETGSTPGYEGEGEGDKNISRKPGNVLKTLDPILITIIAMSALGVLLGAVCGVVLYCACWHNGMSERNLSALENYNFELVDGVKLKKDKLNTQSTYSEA
How it was run: (§1)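 PAE cells stably expressing NRP1 (Ham's F12, 10% FBS, hygromycin B) grown to confluence. Compounds at 0.1−100 μM (single-point inhibition read at 100 μM) were added, then 0.1 nM 125I-VEGF-A165. Nonspecific binding was taken with 100-fold excess unlabeled VEGF. IC50 came from competition curves; three independent experiments, triplicate per concentration, mean ± SEM.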

Neuropilin-1 [2] = target: T1, Neuropilin-1; assay: Displacement of [125I]VEGF-A from human NRP1 expressed in pig aortic endothelial cells; assay type: cell-based, Endothelial cell; how it was run: as §1
A549 = assay: Cytotoxicity against human A549 cells after 48 hrs by XTT method; assay type: functional, cell-based
How it was run: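 A549 lung carcinoma cells seeded at 4 × 10^3 per well in serum-free medium, with compound added. After 44 h incubation, XTT labeling reagent was added and cells were incubated a further 4 h, giving 48 h total. Formazan read at 490 nm against a 595 nm reference. Three independent experiments, each in triplicate, reported as mean ± SEM.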

[3] = target: Vascular endothelial growth factor receptor 2 (Homo sapiens) (UniProt P35968); assay: Inhibition of VEGF-A-induced VEGFR2 phosphorylation in HUVEC at 100 uM by ELISA; assay type: cell-based
Chain of Vascular endothelial growth factor receptor 2 (Homo sapiens) (P35968 whole entry): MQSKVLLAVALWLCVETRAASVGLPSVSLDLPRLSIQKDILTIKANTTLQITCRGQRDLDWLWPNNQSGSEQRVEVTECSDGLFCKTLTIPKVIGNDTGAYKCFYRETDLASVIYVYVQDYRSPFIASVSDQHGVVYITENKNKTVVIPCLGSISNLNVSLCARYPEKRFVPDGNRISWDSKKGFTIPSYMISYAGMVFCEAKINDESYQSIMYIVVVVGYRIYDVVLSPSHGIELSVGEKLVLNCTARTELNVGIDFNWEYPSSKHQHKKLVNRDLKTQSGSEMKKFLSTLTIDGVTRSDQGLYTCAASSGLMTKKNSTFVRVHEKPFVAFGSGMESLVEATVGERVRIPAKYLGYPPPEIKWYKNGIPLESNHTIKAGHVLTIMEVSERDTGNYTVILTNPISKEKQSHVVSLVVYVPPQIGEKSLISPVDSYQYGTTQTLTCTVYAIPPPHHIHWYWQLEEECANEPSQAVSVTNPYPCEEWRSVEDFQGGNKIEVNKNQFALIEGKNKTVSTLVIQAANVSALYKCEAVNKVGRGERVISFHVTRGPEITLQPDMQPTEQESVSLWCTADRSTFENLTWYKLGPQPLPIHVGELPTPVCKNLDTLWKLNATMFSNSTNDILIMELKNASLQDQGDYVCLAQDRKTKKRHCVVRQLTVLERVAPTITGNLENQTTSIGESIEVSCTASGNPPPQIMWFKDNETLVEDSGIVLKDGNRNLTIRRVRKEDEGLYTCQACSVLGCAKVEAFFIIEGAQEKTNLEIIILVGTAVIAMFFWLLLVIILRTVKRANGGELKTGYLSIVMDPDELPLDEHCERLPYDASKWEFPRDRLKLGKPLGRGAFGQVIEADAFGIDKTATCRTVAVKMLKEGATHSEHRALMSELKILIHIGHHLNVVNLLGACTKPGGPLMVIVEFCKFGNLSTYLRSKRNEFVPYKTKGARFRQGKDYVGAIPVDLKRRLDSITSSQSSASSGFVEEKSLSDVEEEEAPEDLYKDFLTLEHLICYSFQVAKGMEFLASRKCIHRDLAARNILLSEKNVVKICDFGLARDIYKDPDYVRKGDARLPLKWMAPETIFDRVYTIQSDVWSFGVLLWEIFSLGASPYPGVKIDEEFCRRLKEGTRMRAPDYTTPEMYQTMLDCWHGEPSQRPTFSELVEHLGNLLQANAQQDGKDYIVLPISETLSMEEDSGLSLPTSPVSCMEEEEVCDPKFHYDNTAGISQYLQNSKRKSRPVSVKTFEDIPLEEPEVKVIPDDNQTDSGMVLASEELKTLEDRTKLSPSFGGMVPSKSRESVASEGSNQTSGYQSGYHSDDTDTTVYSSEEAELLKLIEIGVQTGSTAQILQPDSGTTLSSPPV
How it was run: (§2)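 Confluent HUVECs were pretreated 30 min with compound or DMSO vehicle, then stimulated with or without 25 ng/mL VEGF-A165 for 5 min at 37 °C. Tyr1175-phosphorylated and total VEGFR2 in lysates were measured by sandwich ELISA kits. Three independent experiments in duplicate, mean ± SEM.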

Neuropilin-1 [4] = target: T1, Neuropilin-1; assay: Displacement of [125I]VEGF-A from human NRP1 expressed in human A549 cells; assay type: cell-based
[5] = target: Vascular endothelial growth factor receptor 1 (Homo sapiens) (UniProt P17948); assay: Displacement of biotinylated-[…] from human VEGFR1 expressed in human A549 cells; assay type: cell-based
Chain of Vascular endothelial growth factor receptor 1 (Homo sapiens) (P17948 whole entry): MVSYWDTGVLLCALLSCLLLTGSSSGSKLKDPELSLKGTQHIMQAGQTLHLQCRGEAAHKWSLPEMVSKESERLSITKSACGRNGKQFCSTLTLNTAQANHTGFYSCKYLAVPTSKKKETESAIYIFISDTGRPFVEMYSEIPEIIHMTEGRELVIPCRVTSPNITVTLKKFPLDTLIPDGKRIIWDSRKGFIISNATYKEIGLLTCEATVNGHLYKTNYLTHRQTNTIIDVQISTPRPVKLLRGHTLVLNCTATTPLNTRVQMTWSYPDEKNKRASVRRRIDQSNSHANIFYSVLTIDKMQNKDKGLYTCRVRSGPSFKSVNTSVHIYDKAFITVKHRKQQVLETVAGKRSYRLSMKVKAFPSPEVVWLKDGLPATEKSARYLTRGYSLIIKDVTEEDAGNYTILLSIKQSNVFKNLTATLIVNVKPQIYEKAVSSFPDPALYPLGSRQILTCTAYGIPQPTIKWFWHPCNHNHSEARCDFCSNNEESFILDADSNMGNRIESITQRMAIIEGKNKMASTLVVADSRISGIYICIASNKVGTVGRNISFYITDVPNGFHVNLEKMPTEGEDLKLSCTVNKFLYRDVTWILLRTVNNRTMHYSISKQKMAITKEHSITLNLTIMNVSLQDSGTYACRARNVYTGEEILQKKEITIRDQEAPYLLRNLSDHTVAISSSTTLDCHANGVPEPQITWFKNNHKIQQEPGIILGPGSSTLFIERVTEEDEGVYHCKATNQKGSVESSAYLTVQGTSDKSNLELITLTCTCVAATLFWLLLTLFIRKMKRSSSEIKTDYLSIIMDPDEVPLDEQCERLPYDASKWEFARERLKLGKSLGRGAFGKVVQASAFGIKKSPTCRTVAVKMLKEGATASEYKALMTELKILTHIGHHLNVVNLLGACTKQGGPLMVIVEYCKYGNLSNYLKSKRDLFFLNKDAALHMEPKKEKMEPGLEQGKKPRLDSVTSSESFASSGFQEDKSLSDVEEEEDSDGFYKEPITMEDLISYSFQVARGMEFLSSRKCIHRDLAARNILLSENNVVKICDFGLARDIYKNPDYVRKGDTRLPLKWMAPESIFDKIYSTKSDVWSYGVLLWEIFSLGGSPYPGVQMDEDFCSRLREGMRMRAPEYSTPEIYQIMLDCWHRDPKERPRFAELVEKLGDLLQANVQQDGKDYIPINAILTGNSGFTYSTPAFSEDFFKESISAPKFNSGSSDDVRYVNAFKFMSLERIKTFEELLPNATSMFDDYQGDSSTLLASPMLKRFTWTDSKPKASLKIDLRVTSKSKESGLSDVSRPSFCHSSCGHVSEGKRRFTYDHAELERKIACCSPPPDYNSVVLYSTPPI

HUVEC = assay: Inhibition of VEGF-A-induced chemotaxis in HUVEC assessed as reduction in cell migration; assay type: functional, cell-based; conditions: Homo sapiens
How it was run: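 HUVECs in EBM/0.1% BSA were pretreated 30 min with compound or DMSO, and 1.5 × 10^5 cells were loaded into collagen I-coated 8 μm-pore transwell inserts. Cells migrated toward 25 ng/mL VEGF or medium control for 4 h at 37 °C. Migrated cells were stained and counted in four fields at ×100. Three experiments in duplicate, mean ± SEM.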

Neuropilin-1 [6] = target: T1, Neuropilin-1; assay: Displacement of biotinylated-[…] from human NRP1 expressed in HUVEC; assay type: cell-based
Neuropilin-1 [7] = target: T1, Neuropilin-1; assay: Displacement of […] from NRP1 b1 domain by cell-free assay
[8] = target: Vascular endothelial growth factor receptor 1 (Homo sapiens) (UniProt P17948); assay: Displacement of biotinylated-[…] from human VEGFR1 expressed in human DU145 cells; assay type: cell-based; conditions: DU-145
[9] = target: Vascular endothelial growth factor receptor 2 (Homo sapiens) (UniProt P35968); assay: Inhibition of VEGF-A-induced VEGFR2 phosphorylation in HUVEC by ELISA; assay type: cell-based; how it was run: as §2
Neuropilin-1 [10] = target: T1, Neuropilin-1; assay: Displacement of […] from human NRP1 expressed in human DU145 cells; assay type: cell-based, DU-145
[11] = target: Vascular endothelial growth factor receptor 2 (Homo sapiens) (UniProt P35968); assay: Displacement of biotinylated-[…] from human VEGFR2 expressed in human DU145 cells; assay type: cell-based; conditions: DU-145
[12] = target: Vascular endothelial growth factor receptor 2 (Homo sapiens) (UniProt P35968); assay: Displacement of biotinylated-[…] from human VEGFR2 expressed in human A549 cells; assay type: cell-based

SMILES | Activity (Neuropilin-1 [1]) | other results
C[C@H](NC(=O)[C@@H]1CCCN1C(=O)[C@@H](N)CCCCN)C(=O)N[C@@H](CCC(N)=O)C(=O)O (H-KPAQ-OH) | 19% | –
N=C(N)NCCC[C@H](NC(=O)c1ccccc1NS(=O)(=O)c1ccc(N)cc1)C(=O)O | 70% | –
C[C@H](NC(=O)[C@@H]1CCCN1C(=O)[C@@H](N)CCCCN)C(=O)N[C@@H](CCCCN)C(=O)O (H-KPAK-OH) | 22% | –
C[C@@H](NC(=O)[C@@H]1CCCN1C(=O)[C@@H](N)CCCCN)C(=O)N[C@@H](CCCNC(=N)N)C(=O)O | 36% | –
COC(=O)[C@H](CCCNC(=N)N)NC(=O)c1sccc1NS(=O)(=O)c1ccc([N+](=O)[O-])cc1 | 21% | –
N=C(N)NCCC[C@H](NC(=O)c1sccc1NS(=O)(=O)c1cccc2nonc12)C(=O)O | 87% | IC50 (Neuropilin-1 [2]): 17 µM
N=C(N)NCCC[C@H](NC(=O)c1ccccc1S(=O)(=O)C1CCNCC1)C(=O)O | 10% | –
N=C(N)NCCC[C@H](NC(=O)c1cccc(-c2cccc(NC(=O)C3CCC(CN)CC3)c2)c1)C(=O)O (some centres undefined) | 49% | –
N=C(N)NCCC[C@H](NC(=O)c1sccc1NS(=O)(=O)c1ccc(F)cc1F)C(=O)O | 79% | IC50 (Neuropilin-1 [2]): 33 µM
N=C(N)NCCC[C@H](NC(=O)c1sccc1NS(=O)(=O)c1ccc2nsnc2c1)C(=O)NO | 59% | –
C[C@H](NC(=O)[C@@H]1CCCN1C(=O)[C@H](N)CCCCN)C(=O)N[C@@H](CCCNC(=N)N)C(=O)O | 51% | –
N=C(N)NCCC[C@H](NC(=O)c1sccc1NS(=O)(=O)c1ccccc1N)C(=O)O | 95% | IC50 (Neuropilin-1 [2]): 17 µM
N=C(N)Nc1ccc(C[C@H](NC(=O)c2sccc2NS(=O)(=O)c2ccc(N)cc2)C(=O)O)cc1 | 13% | –
N=C(N)NCCCC[C@H](NC(=O)c1sccc1NS(=O)(=O)c1ccc(N)cc1)C(=O)O | 20% | –
N=C(N)NCCC[C@H](NC(=O)c1sccc1NS(=O)(=O)c1ccc(N)cc1)C(=O)O | 78% | IC50 (Neuropilin-1 [2]): 13 µM
N=C(N)NCCC[C@H](NC(=O)[C@H](Cc1ccccc1)NC(=O)[C@@H]1CCCN1C(=O)[C@@H](N)CCCCN)C(=O)O (H-KPFR-OH) | 63% | –
N=C(N)NCCC[C@H](NC(=O)c1sccc1NS(=O)(=O)c1ccc([N+](=O)[O-])cc1)C(=O)O (stereo in doubt; 38) [listing 1 of 2 here] | – | IC50 (Neuropilin-1 [2]): 52 µM
Cc1nc(S(=O)(=O)Nc2ccsc2C(=O)N[C@@H](CCCNC(=N)N)C(=O)O)cn1C | 88% | IC50 (Neuropilin-1 [2]): 12 µM
N=C(N)NCCC[C@H](NC(=O)[C@@H]1CCCN1C(=O)[C@@H]1CCCN1C(=O)[C@@H](N)CCCCN)C(=O)O (H-KPPR-OH) | 96% | IC50 (Neuropilin-1 [2]): 14 µM
O=c1[nH]cc(F)c(=O)[nH]1 [FLUOROURACIL] | – | IC50 (A549; A549, 48 h): 78 µM
N=C(N)NCCC[C@H](NC(=O)c1cccs1)C(=O)O | 28% | –
NCCCC[C@H](NC(=O)c1sccc1NS(=O)(=O)c1ccc([N+](=O)[O-])cc1)C(=O)O | 20% | –
CN(c1ccsc1C(=O)N[C@@H](CCCNC(=N)N)C(=O)O)S(=O)(=O)c1ccc(N)cc1 | 25% | –

SMILES | Activity (Neuropilin-1 [1]) | other results
N=C(N)NCCC[C@H](NC(=O)c1sccc1S(=O)(=O)Nc1ccc(N)cc1)C(=O)O | 0% | –
Cc1nn(C)c(Cl)c1CNc1cccc(S(=O)(=O)Nc2ccsc2C(=O)N[C@@H](CCCNC(=N)N)C(=O)O)c1 | 88% | IC50 (Neuropilin-1 [2]): 6 µM
C[C@H](NC(=O)[C@@H]1CCCN1C(=O)[C@@H](N)CCCCN)C(=O)N[C@@H](CCCNC(=N)N)C(=O)O | 83% | IC50 (Neuropilin-1 [2]): 30 µM
N=C(N)NCCC[C@H](NC(=O)c1sccc1NS(=O)(=O)c1cccc(N)c1)C(=O)O | 84% | IC50 (Neuropilin-1 [2]): 14 µM
N=C(N)NCCC[C@H](NC(=O)c1sccc1NS(=O)(=O)c1ccc([N+](=O)[O-])cc1)C(=O)O (stereo in doubt; 46) [listing 1 of 2 here] | – | IC50 (Neuropilin-1 [2]; endothelial cell): 52 µM
N=C(N)NCCC[C@@H](NC(=O)c1sccc1NS(=O)(=O)c1ccc(N)cc1)C(=O)O | 36% | –
N=C(N)NCCC[C@H](NC(=O)c1sccc1NS(=O)(=O)c1ccccc1[N+](=O)[O-])C(=O)O | 100% | IC50 (Neuropilin-1 [2]): 9 µM
CC(=O)Nc1ccc(S(=O)(=O)Nc2ccsc2C(=O)N[C@@H](CCCNC(=N)N)C(=O)O)cc1 | 84% | IC50 (Neuropilin-1 [2]): 18 µM
N=C(N)NCCC[C@H](NC(=O)C1CCN(Cc2nc(O)nc(NCCCCN)n2)CC1)C(=O)O | 32% | –
N=C(N)NCCC[C@@H](CO)NC(=O)c1sccc1NS(=O)(=O)c1ccc2nsnc2c1 | 21% | –
C[C@H](NC(=O)[C@@H]1CCCN1C(=O)[C@@H](N)CCCCN)C(=O)N[C@H](CCCNC(=N)N)C(=O)O | 22% | –
C/N=C(/NC)NCCC[C@H](NC(=O)c1sccc1NS(=O)(=O)c1ccc([N+](=O)[O-])cc1)C(=O)O | 12% | –
N=C(NCCC[C@H](NC(=O)c1sccc1NS(=O)(=O)c1ccc([N+](=O)[O-])cc1)C(=O)O)N[N+](=O)[O-] | 3% | –
N=C(N)NCCC[C@H](NC(=O)c1sccc1NS(=O)(=O)c1ccc([N+](=O)[O-])cc1)C(=O)O (stereo in doubt; 46) [listing 2 of 2 here] | 75% | –
N=C(N)NCCC[C@H](NC(=O)c1cccc(-c2cccc(NC(=O)CCCCCN)c2)c1)C(=O)O | 40% | –
N=C(N)NCCC[C@H](NC(=O)c1sccc1NS(=O)(=O)c1cccc2nsnc12)C(=O)O | 99% | inhibition [3]: 34%; IC50 (Neuropilin-1 [4]): 7 µM; Activity [5]: inactive; inhibition (HUVEC): Active; IC50 (Neuropilin-1 [6]): 23 µM; Activity (A549): Active; IC50 (Neuropilin-1 [7]): 3 µM; IC50 (Neuropilin-1 [2]): 8 µM; Activity [8]: inactive; inhibition [9]: Dose-dependent effect; IC50 (Neuropilin-1 [10]): 3 µM; Activity [11]: inactive; Activity [12]: inactive
N=C(N)NC(=O)CC[C@H](NC(=O)c1sccc1NS(=O)(=O)c1ccc([N+](=O)[O-])cc1)C(=O)O | 58% | –
N=C(N)NCCC[C@H](NC(=O)C1CCN(Cc2cccc(NC(=O)CCCCCN)c2)CC1)C(=O)O | 35% | –
CN(c1ccsc1C(=O)N[C@@H](CCCNC(=N)N)C(=O)O)S(=O)(=O)c1ccc([N+](=O)[O-])cc1 | 42% | –
N=C(N)NCCC[C@H](NC(=O)c1sccc1NS(=O)(=O)c1ccc([N+](=O)[O-])cc1)C(=O)O (stereo in doubt; 38) [listing 2 of 2 here] | 75% | –
Cc1oc(-c2ccc(NC(=O)CCCCN)cc2)cc1C(=O)N[C@@H](CCCNC(=N)N)C(=O)O | 31% | –
N=C(N)NCCCC[C@@H](CC(=O)O)NC(=O)c1sccc1NS(=O)(=O)c1ccc2nsnc2c1 | 11% | –
